Screening data as filed in PubChem BioAssay.
NR2E3 ag-1 – inhibitors of NR2E3-RetCOR corepressor binding, primary screen, NR2E3 agonist project, biochemical, TR-FRET, GST-NR2E3, biotin-RetCOR | inhibition of corepressor binding, % at 4.78 µM | Photoreceptor-specific nuclear receptor (Homo sapiens), Q9Y5X4 | 1536-well | actives 0.12% (n = 320,000) | AID 2300, 2010;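 active = percent inhibition above the cutoff of mean plus 3 SD of all tested compounds, set per screening campaign, cut at about 20% in these data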;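 also: 0% = DMSO wells and 100% = biotin wells as full block of FRET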
Target sequence (Q9Y5X4 whole entry, looked up): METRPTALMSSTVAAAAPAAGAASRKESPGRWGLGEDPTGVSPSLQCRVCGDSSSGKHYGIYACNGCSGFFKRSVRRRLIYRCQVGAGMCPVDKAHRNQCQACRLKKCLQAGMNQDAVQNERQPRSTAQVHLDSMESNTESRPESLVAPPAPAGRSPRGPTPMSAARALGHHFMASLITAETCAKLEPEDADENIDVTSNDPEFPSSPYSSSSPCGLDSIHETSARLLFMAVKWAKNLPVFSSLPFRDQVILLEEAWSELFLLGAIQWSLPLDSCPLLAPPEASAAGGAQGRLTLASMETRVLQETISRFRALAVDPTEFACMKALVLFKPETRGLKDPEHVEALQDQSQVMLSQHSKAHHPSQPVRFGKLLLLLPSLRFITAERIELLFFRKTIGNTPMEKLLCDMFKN
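System: GST-NR2E3 and biotin-RetCOR proteins; probe or stimulus: 7 nM biotin-RetCOR; doses: compound at 4.8 µM, single dose; schedule: Compound–protein incubation for 5 h at 4 °C; detection: time-resolved FRET; read-out: percent inhibition; controls: biotin wells as high control, 0.6% DMSO wells as low control; format: 1536-well plates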
FXN GAA850 act – FXN promoter activators, primary screen, cell-based, luciferase luminescence, HEK293 lucGAA850; HEK293 lucGAA850 FXN promoter luciferase reporter, 24 h; percent of 10 µM SAHA response; activation, % at 6 µM; actives 0.56% (n = 360,000);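 active = activation above the average of all compounds screened plus 3 SD, cutoff fixed separately per campaign, cut at about 7.5% in these data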;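 also: 0% = DMSO wells and 100% = 10 µM SAHA wells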
HIV Env fusion – inhibitors of HIV-1 Env-driven cell-cell fusion, primary screen, HeLa-JRFL effector, CEM21 target cells, luciferase; inhibition, % at 12.3 µM; actives 1.1% (n = 360,000);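 active = mean replicate inhibition score of at least 50 and every replicate individually at or above 50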;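 also: 0% = plate neutral controls and 100% = maraviroc near 300 nM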
V-ATPase pH – regulators of yeast V-ATPase proton pumping, primary screen, pHLuorin cytosolic pH fluorescence. AID 504577, 2011. response, % at 10 µM. S. cerevisiae. actives 0.37% (n = 350,000); in the data active = response mostly above about 7.3%, no sharp cut-off; inactive = mostly below about 5.4%; also: actives read high
NR2E3 ag-2 – NR2E3 agonists in two-hybrid cells, primary screen, cell-based, luminescence, CHO-S, Gal4-NCOR/VP16-NR2E3 | luciferase | inhibition of corepressor binding, % at 3.98 µM | actives 0.35% (n = 360,000);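 active = inhibition above the mean of all tested compounds plus 3 SD, cut at about 70% in these data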;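 also: 0% = DMSO with NR2E3 transfected cells and 100% = cells lacking NR2E3 construct; higher means lower luciferase signal from less NR2E3 corepressor binding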
GalR3 antag – GalR3 antagonists in HEK293 cells, primary screen, cell-based, fluorescence readout; Galanin receptor type 3 (Homo sapiens), O60755; HEK293 GalR3-CNG cAMP membrane potential fluorescence; galR3 body fused to GalR1 C-terminus; inhibition, % at 3 µM; actives 0.44% (n = 360,000); AID 651719, 2012;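 active = inhibition above the screen-wide average plus 3 SD, cut at about 13% in these data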;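 also: forskolin and galanin both at EC90 stimulate the cells; cAMP rise reported by CNG channel membrane potential dye signal; 0% = forskolin plus galanin with DMSO and 100% = forskolin alone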
Target sequence (O60755 1-299 limits assumed): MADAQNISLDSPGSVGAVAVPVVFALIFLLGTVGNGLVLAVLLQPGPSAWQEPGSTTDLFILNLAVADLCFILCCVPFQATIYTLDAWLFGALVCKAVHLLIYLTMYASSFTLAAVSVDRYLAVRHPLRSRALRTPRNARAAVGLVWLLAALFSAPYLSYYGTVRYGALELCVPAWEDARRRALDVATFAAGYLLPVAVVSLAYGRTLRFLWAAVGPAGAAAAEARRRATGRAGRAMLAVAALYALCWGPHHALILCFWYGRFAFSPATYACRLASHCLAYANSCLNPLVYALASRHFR
* hit, by the source's call; · = no result given; ! = not active in a repeat; [ ] = remark or other dose. Hits are enriched below; roughly 2.2% of the tested compounds scored in any of these assays.

SMILES | NR2E3 ag-1 | FXN GAA850 act | HIV Env fusion | V-ATPase pH | NR2E3 ag-2 | GalR3 antag
COCC(=O)N1C[C@H](C)[C@@H](OC)CN(C)C(=O)c2cc(NC(=O)C3CCC3)ccc2OC[C@H]1C | · | · | 4[16.7 µM] | · | · | ·
c1ccc(-c2nc(-c3ccncc3)no2)cc1 | 0 | 5 | · | 0 | -59 | -4
Cc1onc(-c2ccccc2)c1C(=O)Nc1ccccc1NC(=O)c1c(-c2ccccc2)noc1C | -2 | 0 | 4 | 0 | -17 | 0
NC(=O)c1ccc(NC(=O)c2ccc(COc3ccccc3Br)cc2)cc1 | · | 0 | -26 | 1 | -33 | -2
CN1c2ccccc2N(C)C1c1ccc2c(c1)OCO2 | 1 | 0 | 63* | -1 | -37 | -2
O=C(O)c1cc2c([nH]c1=O)CCCC2 | 1 | 0 | 33 | 2 | -22 | -4
CS(=O)(=O)Nc1ccc2c(c1)[C@@H]1C[C@H](CC(=O)N3CCc4ccccc4C3)O[C@@H](CO)[C@@H]1O2 | · | · | -7[16.7 µM] | · | · | ·
O=[N+]([O-])c1ccc(N/N=C/c2sc(N3CCOCC3)nc2-c2ccccc2)c(S(=O)(=O)Nc2ccccc2Cl)c1 | · | 1 | 95* | -4 | -20 | -5
O=C(Nc1ccc([N+](=O)[O-])cc1)C(=O)Nc1cccc(C(=O)O)c1 | 1 | 0 | 115* | 2 | -187 | -1
COc1ccc(-c2coc3c(C(=O)NCc4ccc(C(F)(F)F)cc4)cccc23)c(C)c1 | · | 0 | 67* | · | 13 | -4
COc1cc(C(=O)NCC2CCCO2)ccc1OCc1ccc(Cl)cc1Cl (stereo not drawn) | 2 | -1 | 67* | 6 | -20 | 0
Cc1ccc(S(=O)(=O)Nc2ccc3c(c2)C(=O)N([C@H](C)CO)C[C@@H](C)[C@@H](CN(C)Cc2ccc4c(c2)OCO4)OCCCC[C@@H](C)O3)cc1 | · | · | 13[16.7 µM] | · | · | ·
COCCN(C(=O)COC(=O)c1ccc(C=O)cc1)c1c(N)n(Cc2ccccc2)c(=O)[nH]c1=O | -2 | -1 | 58* | 1 | -15 | -1
O=C(C[C@@H]1CC[C@H]2[C@@H](COC[C@@H](O)CN2Cc2ccc(Oc3ccccc3)cc2)O1)N1CCN(c2ccccc2)CC1 | · | · | 59*[16.7 µM] | · | · | ·
CC(C)(C)SC(=O)CC1NS(=O)(=O)OCC1NC(=O)OCC(Cl)(Cl)Cl (stereo not drawn) | 2 | 3 | 63* | 0 | 18 | -3
CCOC(=O)c1c(C)[nH]c(C(=O)CSc2ccccc2)c1C | 0 | 1 | · | 14* | -127 | 4
COc1ccc2cc3c(N)nn(C(=O)c4ccc(F)cc4)c3nc2c1 | 2 | -7 | 63* | -1 | -34 | -2
COc1cc(N=C2C(=O)N3c4c(cccc42)C(C)=CC3(C)C)cc(OC)c1 | 0 | 0 | · | 1 | 4 | -1
COc1ccc(NC(=O)Nc2ccc3c(c2)C(=O)N([C@@H](C)CO)C[C@H](C)[C@H](CN(C)S(=O)(=O)c2ccc(C)cc2)O3)cc1 | · | · | 78*[16.7 µM] | · | · | ·
Cn1c(-c2ccc(Cl)cc2)ccc(C#N)c1=O | -2 | -2 | 75* | -3 | -16 | -4
CCOc1ccc(/C=N/N2C(=O)C(CC(=O)Nc3ccc(F)cc3F)SC2=NC)cc1OC (stereo not drawn) | 3 | 2 | -3 | 1 | -11 | 0
CO[C@@H]1CN(C)C(=O)c2ccc(NC(=O)Nc3c(C)noc3C)cc2OC[C@@H](C)N(CC2CC2)C[C@@H]1C | · | · | -4[16.7 µM] | · | · | ·
CCOC1=C2[C@H](c3ccccc3)N(S(=O)(=O)c3ccc(C)cc3)[C@H](C(C)C)[C@H]2C(C#N)(C#N)C(C#N)(C#N)C1 | · | · | 107* | · | · | -4
COc1ccc(S(=O)(=O)Nc2ccc3c(c2)C(=O)N(C)C[C@H](OC)[C@H](C)CN[C@@H](C)CO3)cc1 | · | · | 0[16.7 µM] | · | · | ·
COc1ccc(NC(=O)Nc2cccc3c2O[C@@H](CN(C)Cc2ccc(Cl)c(Cl)c2)[C@@H](C)CN([C@H](C)CO)C3=O)cc1 | · | · | -129[16.7 µM] | · | · | ·
SMILES | NR2E3 ag-1 | FXN GAA850 act | HIV Env fusion | V-ATPase pH | NR2E3 ag-2 | GalR3 antag
Oc1c(CN2CCN(c3ccccn3)CC2)cc(Cl)c2cccnc12 | 0 | 10* | · | 3 | 79* | ·
CC(=O)c1ccc(OCc2cc(C(=O)N3CCC(Oc4ccccc4C)CC3)no2)cc1 | 1 | 4 | -22 | 2 | -59 | -1
Cc1cccc(OCCCC(=O)Nc2ccc(Cl)c(S(=O)(=O)N3CCOCC3)c2)c1 | 1 | -1 | 62* | -1 | -25 | -2
COc1ccc(NC(=O)Nc2ccc3c(c2)C(=O)N([C@H](C)CO)C[C@@H](C)[C@H](CN(C)C(=O)C2CCCCC2)OCCCC[C@H](C)O3)cc1 | · | · | 11[16.7 µM] | · | · | ·
Cn1cc(-c2ccc(Cl)cc2)cc(C#N)c1=O | 3 | 3 | -28 | -2 | -4 | -4
CCOC(=O)c1ccccc1NC(=O)c1cc(S(=O)(=O)N2CCOCC2)ccc1F | -1 | 0 | · | -1 | -9 | 13*
CC(C)(C)n1nnnc1C(c1cccc(C#N)c1)N1CCN2CCCC2C1 (stereo not drawn) | 0 | 0 | -74 | 1 | 16 | -2
C[C@@H]1CCCCO[C@@H](CN(C)Cc2ccccc2)[C@H](C)CN([C@H](C)CO)C(=O)c2cc(NS(C)(=O)=O)ccc2O1 | · | · | -6[16.7 µM] | · | · | ·
CCC(C)Nc1nc(Cl)nc(N(C#N)CN2C(=O)c3ccccc3S2(=O)=O)n1 (stereo not drawn) | 1 | 2 | -36 | 3 | -23 | -7
Cc1nn(C)c(C)c1S(=O)(=O)N1CCCC(C(=O)N2CCN(c3ccc(Cl)cc3)CC2)C1 (stereo not drawn) | 5 | -1 | 63* | 1 | 21 | -6
S=C(NN=Cc1ccccn1)N(Cc1ccccn1)Cc1ccccn1 | · | 6 | 20 | 3 | 2 | -6
COc1ccc(CCNC(=O)N2c3ccccc3Sc3ccccc32)cc1 | 1 | -2 | 75* | -3 | 20 | -3
C[C@H](CO)N1C[C@H](C)[C@H](CN(C)S(=O)(=O)c2cccc(C#N)c2)OCc2ccccc2-c2c(n(C)c3ccccc23)C1=O | · | · | 57*[16.7 µM] | · | · | ·
O=C(CCN1C(=O)/C(=C\c2ccccc2)SC1=S)NCCCN1CCOCC1 | 2 | -1 | -20 | -1 | -8 | -1
